In PubChem BioAssay:
Calls of active or inactive are those of the source.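 Rule for the calls, unless noted: active = NADPH fluorescence slope more negative than the mean of all samples by about 3 SD, 99.7% confidence; inactive = the rest.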

Experiments:
[1] = inhibitors of TNFa-induced NFkB p65 translocation, primary screen, imaging, HUVEC, MLSMR starter and 10KST1 sets (AID 438;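 active = inhibition above 20% together with a positive visual image hit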;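 note: compound added about 3h40 before a 20 min TNFalpha stimulation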;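 for inhibition: signal is the nuclear over cytoplasmic p65 intensity ratio per well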); conditions: HUVEC TNFa-induced p65 nuclear translocation; cell count: measured here: nuclei count (cytotoxicity indicator), at 2.08 µM; inhibition: at 2 µM, stronger effect = higher value, 0% TNFa-plus-vehicle, 100% no-TNFa wells
[2] = reduction of polyQ htt aggregates in cells – imaging, exon1htt(103Q)mCFP cells, high-content imaging, primary screen (AID 483;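 active = visual image review flags a hit and inhibition of aggregation exceeds 20%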;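 note: compound exposure lasted 3 days before fixation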;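 for nuclei count: percent of the per-plate median nuclei count of sample wells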); conditions: exon1htt(103Q)mCFP cell line, aggregate imaging, at 2 µM; inhibition of aggregation: stronger effect = higher value; nuclei count: measured here: cell count, toxicity
[3] = endothelial E-selectin expression blockers – imaging, HUVEC, immunofluorescence, MLSMR starter and 10KST1 sets, primary screen (AID 487;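 active = visually confirmed hit in the image check and inhibition above 20%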;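 for inhibition: signal is fraction of cell area covered by stained E-selectin grains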;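 for nuclei count: 100% = median nuclei count of all wells on the same plate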); conditions: HUVEC TNFalpha-induced E-selectin immunofluorescence imaging, at 2 µM; inhibition: stronger effect = higher value; nuclei count: measured here: cell number, toxicity
[4] = target: Voltage-gated potassium channel subunit beta-2 (Rattus norvegicus) (UniProt P62483); assay: inhibitors of rat Kvbeta2 reductase activity – biochemical, NADPH fluorescence, primary screen (AID 622;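 active = fluorescence slope higher than the sample average by over 3 SD, cut at about -0.22 in these data, passing the limit was not always enough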;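 note: slope of raw intensity against log time taken from 70 to 1610 s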); conditions: recombinant KvBeta, 4-cyanobenzaldehyde reduction, at 10 µM, stronger effect = higher value
[5] = target: Voltage-gated potassium channel subunit beta-2 (Rattus norvegicus) (UniProt P62483); assay: enhancers of rat Kvbeta2 NADPH turnover – biochemical, NADPH fluorescence, primary screen (AID 623); conditions: Recombinant KvBeta, NADPH fluorescence decrease slope, 10 min; at 10 µM; stronger effect = lower value;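 note: fluorescence intensity change per second fitted from 20 to 320 s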
[6] = target: Muscarinic acetylcholine receptor M4 (Homo sapiens) (UniProt P08173); assay: M4-linked GIRK flux change, two-sided – cell-based, HEK293 M4/GIRK, thallium flux, BTC-AM, M4 allosteric agonist project, primary screen (AID 625;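 active = fluorescence slope after compound addition differing from the mean of all tested samples at 99.7% confidence, mostly higher but some lower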;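 note: thallium influx through GIRK channels coupled to M4 in HEK293 cells with BTC-AM dye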); conditions: at 10 µM, actives lie on both sides
Summary of the method: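 Assay system: HEK293 cells with M4 receptor and GIRK channels / Controls: carbachol and DMSO controls / Schedule: 1 h dye loading, 2 min kinetic read / Technique: kinetic fluorescence with BTC-AM dye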

[7] = blockers of RIG-like receptor reporter activation – cell-based, Sendai virus stimulus, luciferase, 10K MLSCN set, TLR/RLR signaling modifier project, primary screen (AID 602276;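 active = inhibition at or above 50% at 10 µM; inactive = inhibition below 50%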;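 note: firefly luciferase from ISG56 promoter only with Renilla not read in this screen; 0% = Sendai virus plus DMSO and 100% = medium plus DMSO without virus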); conditions: HEK293 RL24 IRF3 luciferase reporter, at 10 µM, stronger effect = higher value
[8] = TLR3 IRF3 reporter activation blockers – cell-based, poly I:C stimulus, luciferase, 10K MLSCN set, primary screen (AID 602277;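 active = inhibition of the reporter signal at or above 50%; inactive = inhibition below 50%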); conditions: HEK293-TLR3 RL24 IRF3 luciferase reporter, at 10 µM, stronger effect = higher value

Sequence of Voltage-gated potassium channel subunit beta-2 (Rattus norvegicus) (P62483 whole entry, looked up): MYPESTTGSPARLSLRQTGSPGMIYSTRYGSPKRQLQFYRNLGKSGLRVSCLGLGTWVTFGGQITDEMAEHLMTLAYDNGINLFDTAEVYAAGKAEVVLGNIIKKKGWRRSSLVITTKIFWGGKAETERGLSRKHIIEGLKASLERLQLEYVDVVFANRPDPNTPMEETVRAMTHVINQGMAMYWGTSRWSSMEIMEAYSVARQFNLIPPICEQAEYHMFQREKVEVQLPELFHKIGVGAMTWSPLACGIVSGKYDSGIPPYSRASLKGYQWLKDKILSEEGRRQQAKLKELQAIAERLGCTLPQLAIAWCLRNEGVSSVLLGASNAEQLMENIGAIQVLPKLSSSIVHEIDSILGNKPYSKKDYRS
Sequence of Muscarinic acetylcholine receptor M4 (Homo sapiens) (P08173 whole entry, looked up): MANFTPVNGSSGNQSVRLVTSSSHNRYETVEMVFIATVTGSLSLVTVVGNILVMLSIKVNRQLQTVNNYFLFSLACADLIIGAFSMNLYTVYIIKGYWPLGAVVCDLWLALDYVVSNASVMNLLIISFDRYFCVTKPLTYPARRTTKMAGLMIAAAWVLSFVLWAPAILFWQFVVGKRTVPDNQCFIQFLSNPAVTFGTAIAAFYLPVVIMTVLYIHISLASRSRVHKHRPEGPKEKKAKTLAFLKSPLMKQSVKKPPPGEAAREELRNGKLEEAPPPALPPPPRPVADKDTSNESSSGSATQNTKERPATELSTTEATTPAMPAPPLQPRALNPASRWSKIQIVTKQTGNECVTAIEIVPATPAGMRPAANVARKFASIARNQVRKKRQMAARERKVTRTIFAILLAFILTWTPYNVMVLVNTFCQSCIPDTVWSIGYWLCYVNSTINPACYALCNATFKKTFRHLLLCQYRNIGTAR

Compound | cell count [1] | inhibition [1] | inhibition of aggregation [2] | nuclei count [2] | inhibition [3] | nuclei count [3] | fluorescence slope [4] | NADPH fluorescence slope [5] | fluorescence slope [6] | inhibition [7] | inhibition [8]
NCC(O)COc1ccc2c(c1)OCO2 (stereo not drawn) | 378 | -7% (inactive) | -7.4% (inactive) | 99.3% | -61.9% (inactive) | 103% | -0.551 (inactive) | -0.000108 (inactive) | 0.00335 (inactive) | -1.42% (inactive) | 3.66% (inactive)
CCOC(=O)c1[nH]c(C)c(C(=O)N(C)C)c1C | 684 | -10.9% (inactive) | 14.5% (inactive) | 111% | -68% (inactive) | 106% | -0.465 (inactive) | -1.4e-05 (inactive) | 0.00674 (inactive) | -36.1% (inactive) | 99.3% (active)
COc1ccc(-c2cn3c(C)c(C(=O)Nc4cc(NC(C)=O)ccc4OC)sc3n2)cc1 | 693 | 7.3% (inactive) | -40.3% (inactive) | 59% | -116% (inactive) | 118% | -0.166 (inactive) | -6.9e-06 (inactive) | 0.00656 (inactive) | 42.7% (inactive) | 26.4% (inactive)
CCOC(=O)c1c(C)oc2ccc(O)c(CN3CCCCC3)c12 | 376 | -0.9% (inactive) | -42.7% (inactive) | 102% | -90.5% (inactive) | 81.7% | -0.383 (inactive) | 2.5e-05 (inactive) | 0.00399 (inactive) | 17.3% (inactive) | 31.7% (inactive)
O=C1c2ccccc2C(O)(Cc2ccccc2)N1Cc1ccco1 (stereo not drawn) | 425 | -2.9% (inactive) | -10.1% (inactive) | 96.8% | -110% (inactive) | 131% | -0.554 (inactive) | -1.5e-05 (inactive) | 0.00578 (inactive) | 8.83% (inactive) | 21.9% (inactive)
Cc1ccc(-n2ncc3c(=O)n(CC(=O)NC4CCCCC4)cnc32)cc1C | 281 | -0.3% (inactive) | 4.3% (inactive) | 96.7% | -3.3% (inactive) | 106% | -0.575 (inactive) | 2.2e-05 (inactive) | 0.00615 (inactive) | 13.5% (inactive) | 15.1% (inactive)
Cc1cc(NC(=O)c2ccc(Cl)cc2)no1 | 206 | 0.8% (inactive) | 41.9% (active) | 92% | -58.4% (inactive) | 83.6% | -0.561 (inactive) | 1.1e-05 (inactive) | 0.00496 (inactive) | -41.1% (inactive) | -168% (inactive)
Cc1ccc(C)c(OCC(O)CN2C(C)CCCC2C)c1 (stereo not drawn) | 379 | 0% (inactive) | 2.7% (inactive) | 93.8% | -71.2% (inactive) | 117% | -0.526 (inactive) | 5e-05 (inactive) | 0.00528 (inactive) | 13.4% (inactive) | 26.5% (inactive)
O=C(NCc1ccccn1)Nc1ccc2c(c1)OCO2 | 415 | -12.8% (inactive) | -6.8% (inactive) | 100% | 3.1% (inactive) | 92.3% | -0.459 (inactive) | -1.3e-06 (inactive) | 0.00592 (inactive) | 10.3% (inactive) | 99.1% (active)
O=C(COc1nnc2ccccn12)N1CCN(S(=O)(=O)c2ccccc2)CC1 | 691 | -3.3% (inactive) | -29.7% (inactive) | 95.4% | -18.1% (inactive) | 122% | -0.405 (inactive) | -9.3e-05 (inactive) | 0.00653 (inactive) | -12.4% (inactive) | 98.8% (active)
COc1ccccc1C1C(C(C)=O)=C(O)C(=O)N1CCc1ccccc1 (stereo not drawn) | 373 | 9.5% (inactive) | -6.3% (inactive) | 105% | -33.5% (inactive) | 103% | -0.549 (inactive) | -3.7e-05 (inactive) | 0.00483 (inactive) | 10.7% (inactive) | 18.1% (inactive)
Cc1nc2cc(CO)ccc2n1C | 425 | 4.7% (inactive) | 1% (inactive) | 92.7% | -12.6% (inactive) | 108% | -0.589 (inactive) | -3.5e-05 (inactive) | 0.00622 (inactive) | 2.69% (inactive) | 14.4% (inactive)
Cc1ccc(S(=O)(=O)N(CC(=O)N2CCOCC2)CC(=O)N2CCOCC2)cc1 | 676 | -9% (inactive) | -5.6% (inactive) | 108% | -163% (inactive) | 106% | -0.486 (inactive) | -1.3e-05 (inactive) | 0.00519 (inactive) | 13% (inactive) | 27.1% (inactive)
Cc1ccc(CN2C(=O)CCC2C(=O)NCC2CCCO2)cc1 (stereo not drawn) | 317 | 10.5% (inactive) | -27.2% (inactive) | 91% | -16.2% (inactive) | 97.8% | -0.556 (inactive) | -2.2e-05 (inactive) | 0.0066 (inactive) | -7.7% (inactive) | 1.56% (inactive)
COc1cc2[nH]c(=O)n(CCC(=O)N3CCc4ccccc4C3)c(=O)c2cc1OC | 452 | -20.3% (inactive) | 6.9% (inactive) | 94.4% | -83.3% (inactive) | 108% | -0.15 (inactive) | -9.5e-06 (inactive) | 0.00747 (inactive) | 14.4% (inactive) | -15.8% (inactive)
CCCOc1ccc(N2C(=O)CC(NCCCN3CCC(C(N)=O)CC3)C2=O)cc1 (stereo not drawn) | 322 | -0.7% (inactive) | 9.6% (inactive) | 121% | -32% (inactive) | 110% | -0.429 (inactive) | -4.4e-05 (inactive) | 0.00445 (inactive) | 19.4% (inactive) | 19.7% (inactive)
COc1cccc(NC(=O)Cc2nnc(SCC(=O)c3ccccc3)n2C)c1 | 454 | 9.7% (inactive) | -12.5% (inactive) | 88.6% | -39.3% (inactive) | 91.8% | -0.5 (inactive) | 1.7e-05 (inactive) | 0.0063 (inactive) | 3.81% (inactive) | 10.1% (inactive)
C1=CC2CC1CC2CN1CCN(c2ccccc2)CC1 (stereo not drawn) | 411 | 1.5% (inactive) | -19.6% (inactive) | 114% | -37.7% (inactive) | 100% | -0.479 (inactive) | -2.1e-05 (inactive) | 0.00448 (inactive) | 2.18% (inactive) | 4.2% (inactive)
CC(=O)N1C(=O)C2(Nc3ccccc3N2)c2ccccc21 | 406 | -4.3% (inactive) | 6.4% (inactive) | 108% | 20.6% (inactive) | 108% | -0.283 (inactive) | -1.3e-05 (inactive) | 0.00603 (inactive) | -8.46% (inactive) | 9.54% (inactive)
Cc1cccc(Cn2c(=O)n(Cc3ccco3)c(=O)c3ccccc32)c1 | 659 | 0.5% (inactive) | -10.9% (inactive) | 122% | -39% (inactive) | 113% | -0.608 (inactive) | -3.9e-05 (inactive) | 0.00404 (inactive) | 0.06% (inactive) | -5.18% (inactive)
CCOC(=O)CSc1nnc(-c2ccc(S(=O)(=O)N3CCOCC3)cc2)n1-c1ccccc1 | 193 | -21.3% (inactive) | -7.9% (inactive) | 88.6% | -19.3% (inactive) | 94.3% | -0.486 (inactive) | -3.1e-05 (inactive) | 0.00502 (inactive) | 10.2% (inactive) | 17.7% (inactive)
Cc1ccc2cc(C#N)c(N3CCCC3)nc2c1C | 360 | 4.8% (inactive) | 10% (inactive) | 111% | -49.6% (inactive) | 110% | -0.195 (inactive) | -2.2e-05 (inactive) | 0.00646 (inactive) | 13.3% (inactive) | -29.1% (inactive)
CC(=O)C1=C(N2CCCCC2)CCC1=O | 431 | 2.3% (inactive) | -14.9% (inactive) | 100% | -0.5% (inactive) | 109% | -0.328 (inactive) | -1.9e-05 (inactive) | 0.00689 (inactive) | 8.02% (inactive) | 11.2% (inactive)
Cc1c(C(=O)O)sc2nc3n(c(=O)c12)CCC(C)CC3 (stereo not drawn) | 621 | -10.5% (inactive) | -7.7% (inactive) | 113% | -29.1% (inactive) | 110% | -0.442 (inactive) | 6.7e-05 (inactive) | 0.00587 (inactive) | 6.81% (inactive) | 11.1% (inactive)
Cc1ccc(-c2cc(C(F)F)nc(N3CCC(C)CC3)n2)cc1 | 653 | -35.4% (inactive) | -11.6% (inactive) | 102% | -81.9% (inactive) | 117% | -0.432 (inactive) | -1.2e-05 (inactive) | 0.00777 (inactive) | 4.72% (inactive) | -1.99% (inactive)
N#CC1=C(SCc2ccccc2)NC(=O)C(C#N)C12CCCC2 (stereo not drawn) | 413 | 4% (inactive) | -2.9% (inactive) | 116% | -9.1% (inactive) | 86.6% | -0.426 (inactive) | 2e-05 (inactive) | 0.00517 (inactive) | 2.21% (inactive) | -12.9% (inactive)
COc1cccc(-n2nnnc2SCC(=O)NCc2ccco2)c1 | 423 | -3.3% (inactive) | -7.7% (inactive) | 94% | -44.9% (inactive) | 128% | -0.548 (inactive) | -2.6e-05 (inactive) | 0.00522 (inactive) | 19.3% (inactive) | 21.4% (inactive)
O=C1c2ccccc2C(=O)N1Cc1nc2ccccc2c(=O)n1CCN1CCOCC1 | 383 | -10.3% (inactive) | -11.3% (inactive) | 85.7% | -48.6% (inactive) | 160% | -0.521 (inactive) | 1.6e-05 (inactive) | 0.0047 (inactive) | 14.9% (inactive) | 12.8% (inactive)
